From PMC3742633 (Molecular cancer therapeutics, 2013)

How the values were obtained:
[1] = system: T-47D; assay: NCI 60 cell line screen, Sulforhodamine B Assay; format: cell-based; details: Homo sapiens, T47D, 48 h
Method in brief: (§1)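 Run through the National Cancer Institute 60 cell line screening service on its panel of 59 human cancer lines in vitro. Cytostatic/toxic effect was read as cellular protein content (sulforhodamine B) over 48 h.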

[2] = system: ACHN; assay: NCI 60 cell line screen, Sulforhodamine B Assay; format: cell-based; details: Homo sapiens, 48 h
Method in brief: (§2)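 Run through the NCI-60 screening service: human cancer cell lines exposed to test compound for 48 h. Growth read as cellular protein content by sulforhodamine B staining, and GI50 derived from this.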

[3] = system: OVCAR-5; assay: NCI 60 cell line screen, Sulforhodamine B Assay; format: cell-based; details: Homo sapiens, OVCAR-5, 48 h
Method in brief: as §2

[4] = system: SK-MEL-5; assay: NCI 60 cell line screen, Sulforhodamine B Assay; format: cell-based; details: Homo sapiens, SK-MEL-5, 48 h
Method in brief: as §1

[5] = system: SK-OV-3; assay: NCI 60 cell line screen, Sulforhodamine B Assay; format: cell-based; details: Homo sapiens, SK-OV-3, 48 h
Method in brief: as §1

[6] = system: MOLT-4; assay: NCI 60 cell line screen, Sulforhodamine B Assay; format: cell-based; details: Homo sapiens, MOLT-4, 48 h
Method in brief: as §2

[7] = system: MDA-MB-435; assay: NCI 60 cell line screen, Sulforhodamine B Assay; format: cell-based; details: Homo sapiens, MDA-MB-435, 48 h
Method in brief: as §2

[8] = system: UACC-257; assay: NCI 60 cell line screen, Sulforhodamine B Assay; format: cell-based; details: Homo sapiens, UACC-257, 48 h
Method in brief: as §1

[9] = system: A549/ATCC; assay: NCI 60 cell line screen, Sulforhodamine B Assay; format: cell-based; details: Homo sapiens, A549, 48 h
Method in brief: as §2

[10] = system: HCT-116; assay: NCI 60 cell line screen, Sulforhodamine B Assay; format: cell-based; details: Homo sapiens, HCT-116, 48 h
Method in brief: as §2

[11] = system: SF-268; assay: NCI 60 cell line screen, Sulforhodamine B Assay; format: cell-based; details: Homo sapiens, SF-268, 48 h
Method in brief: as §2

[12] = system: SR; assay: NCI 60 cell line screen, Sulforhodamine B Assay; format: cell-based; details: Homo sapiens, 48 h
Method in brief: as §1

[13] = system: MDA-MB-231/ATCC; assay: NCI 60 cell line screen, Sulforhodamine B Assay; format: cell-based; details: Homo sapiens, MDA-MB-231, 48 h
Method in brief: as §2

[14] = system: LLC tumors; assay: 18F-FDG micro-PET imaging of LLC-bearing mice; format: in vivo, C57Bl/6 mice; details: 25 mg/kg i.p. once, 45 minutes, normalized to FDG uptake in the cerebellum
Method in brief: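 Tumor-bearing mice were anesthetized with isoflurane and given 200 μCi FDG i.v. by tail vein. Baseline 15-min static micro-PET scans were taken 45 min after tracer (OSEM, 6 subsets/4 iterations). Tumor and cerebellum regions of interest were quantified in quadruplicate. 24 h later, test compound 25 mg/kg i.p. once, then re-scan 45 min later.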

[15] = system: purified PFK-1; assay: Activity of purified PFK-1; format: biochemical; details: up to 100 μM; data not shown
[16] = system: PC-3; assay: NCI 60 cell line screen, Sulforhodamine B Assay; format: cell-based; details: Homo sapiens, PC-3, 48 h
Method in brief: as §2

[17] = system: HOP-62; assay: NCI 60 cell line screen, Sulforhodamine B Assay; format: cell-based; details: Homo sapiens, HOP-62, 48 h
Method in brief: as §2

[18] = system: SF-295; assay: NCI 60 cell line screen, Sulforhodamine B Assay; format: cell-based; details: Homo sapiens, SF-295, 48 h
Method in brief: as §2

[19] = system: HCT-15; assay: NCI 60 cell line screen, Sulforhodamine B Assay; format: cell-based; details: Homo sapiens, HCT-15, 48 h
Method in brief: as §2

[20] = system: MDA-MB-468; assay: NCI 60 cell line screen, Sulforhodamine B Assay; format: cell-based; details: Homo sapiens, MDA-MB-468, 48 h
Method in brief: as §2

[21] = system: A498; assay: NCI 60 cell line screen, Sulforhodamine B Assay; format: cell-based; details: Homo sapiens, A498, 48 h
Method in brief: as §2

[22] = system: SN12C; assay: NCI 60 cell line screen, Sulforhodamine B Assay; format: cell-based; details: Homo sapiens, 48 h
Method in brief: as §1

[23] = system: EKVX; assay: NCI 60 cell line screen, Sulforhodamine B Assay; format: cell-based; details: Homo sapiens, 48 h
Method in brief: as §2

[24] = system: RPMI-8226; assay: NCI 60 cell line screen, Sulforhodamine B Assay; format: cell-based; details: Homo sapiens, RPMI-8226, 48 h
Method in brief: as §2

[25] = system: COLO 205; assay: NCI 60 cell line screen, Sulforhodamine B Assay; format: cell-based; details: Homo sapiens, COLO 205, 48 h
Method in brief: as §2

[26] = system: Jurkat T cell leukemia cells; assay: Annexin V / propidium iodide flow cytometry; format: cell-based, human; details: five hours
[27] = system: CCRF-CEM; assay: NCI 60 cell line screen, Sulforhodamine B Assay; format: cell-based; details: Homo sapiens, 48 h
Method in brief: as §2

[28] = system: OVCAR-4; assay: NCI 60 cell line screen, Sulforhodamine B Assay; format: cell-based; details: Homo sapiens, OVCAR-4, 48 h
Method in brief: as §2

[29] = Tolerability of intraperitoneal PFK15; details: 25 mg/kg i.p. every three days
[30] = system: DU-145; assay: NCI 60 cell line screen, Sulforhodamine B Assay; format: cell-based; details: Homo sapiens, DU-145, 48 h
Method in brief: as §2

[31] = system: SNB-15; assay: NCI 60 cell line screen, Sulforhodamine B Assay; format: cell-based; details: Homo sapiens, 48 h
Method in brief: as §1

[32] = system: MALME-3M; assay: NCI 60 cell line screen, Sulforhodamine B Assay; format: cell-based; details: Homo sapiens, 48 h
Method in brief: as §2

[33] = system: LLC tumors; assay: Lewis lung carcinoma; format: in vivo, C57Bl/6 mice
Method in brief: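 C57Bl/6 mice (20 g) given 1×10^6 LLC cells s.c. in PBS. At 150–200 mg tumor mass, groups of 8 randomized to DMSO or test compound 25 mg/kg i.p. (methods: every 3 days ×4). Blinded caliper tumor mass and body mass recorded daily; lungs examined for metastases after 14 days. Separate subgroup at day 4: tumors assayed for F26BP, plus H&E and anti-cleaved caspase 3 immunohistochemistry on formalin-fixed paraffin sections.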

[34] = system: 786–0; assay: NCI 60 cell line screen, Sulforhodamine B Assay; format: cell-based; details: Homo sapiens, 786-0, 48 h
Method in brief: as §2

[35] = four days after initiation, n=4

SMILES: O=C(C=Cc1ccc2ccccc2n1)c1ccncc1 [PFK15, 1-(4-pyridinyl)-3-(2-quinolinyl)-2-propen-1-one]
- GI50 [1]: 3.63 µM
- GI50 [2]: 2.04 µM
- GI50 [3]: 5.37 µM
- GI50 [4]: 3.47 µM
- GI50 [5]: 15.1 µM
- GI50 [6]: 2.24 µM
- GI50 [7]: 3.24 µM
- GI50 [8]: 3.98 µM
- GI50 [9]: 5.37 µM
- GI50 [10]: 1.32 µM
- GI50 [11]: 5.25 µM
- GI50 [12]: 0.23 µM
- GI50 [13]: 2.04 µM
- reduction in 18F-FDG uptake [14]: ~ 50%
- inhibition of activity of purified PFK-1 [15]: not inhibit
- GI50 [16]: 3.16 µM
- GI50 [17]: 2.34 µM
- GI50 [18]: 13.5 µM
- GI50 [19]: 1.1 µM
- GI50 [20]: 1.66 µM
- GI50 [21]: 11.8 µM
- GI50 [22]: 1.86 µM
- GI50 [23]: 12.9 µM
- GI50 [24]: 2.19 µM
- GI50 [25]: 2.45 µM
- cells undergoing early apoptosis (Annexin V+/PI−) ([26]; 3 μM): increased
- cells undergoing late apoptosis (Annexin V+/PI+) ([26]; 3 and 20 μM): dose-dependent increase
- GI50 [27]: 3.8 µM
- GI50 [28]: 2.34 µM
- body mass loss [29]: < 10%
- end organ toxicity based on blood, urine and histological analyses [29]: no end organ toxicity
- GI50 [30]: 2.24 µM
- GI50 [31]: 11.2 µM
- GI50 [32]: 3.31 µM
- effect on body mass of LLC-bearing mice ([33]; PFK15 i.p., C57Bl/6 mice): without a major effect
- growth of established LLC tumors ([33]; PFK15 i.p., C57Bl/6 mice, 14 days): statistically significant reduction
- lung metastases in LLC-bearing mice ([33]; after 14 days): no lung metastases
- cells positive for cleaved caspase 3 by immunohistochemistry [33, 35]: marked increase
- tumor-associated F26BP [33, 35]: reduced
- GI50 [34]: 2 µM
